# tolC growth inh = growth inhibitors of E. coli BW25113 tolC mutant; OD615; growth inhibition, % at 10 µM (by protocol); actives 2.2% (n = 65,000); AID 573;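 active = growth inhibition at or above a cutoff equal to the mean over every tested compound plus 3 SD, cut at about 60% in these data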;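 also: growth measured after 20 h incubation at 37 °C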
#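 Test system: tolC-deleted E. coli BW25113; medium: LB with kanamycin 50 µg/mL; compound: single-point testing at 10 µM; incubation: 20 h compound exposure of bacteria at 37 °C; signal: OD at 615 nm; evaluation: growth inhibition in percent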
# BAP1 inh = human BAP1 deubiquitinase inhibition; recombinant BAP1, Ub-AMC hydrolysis fluorescence kinetic; active compounds read low; calls only at 20 µM; Q92560; AID 436; actives 0.48% (n = 72,000);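 active = activity remaining at or below 50% of control, provided the compound also passes the data quality filters; inactive = the rest, including low values that fail the filters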;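 also: 100% = DMSO wells rate and 0% = substrate alone blank rate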
# Target sequence (Q92560 whole entry, looked up): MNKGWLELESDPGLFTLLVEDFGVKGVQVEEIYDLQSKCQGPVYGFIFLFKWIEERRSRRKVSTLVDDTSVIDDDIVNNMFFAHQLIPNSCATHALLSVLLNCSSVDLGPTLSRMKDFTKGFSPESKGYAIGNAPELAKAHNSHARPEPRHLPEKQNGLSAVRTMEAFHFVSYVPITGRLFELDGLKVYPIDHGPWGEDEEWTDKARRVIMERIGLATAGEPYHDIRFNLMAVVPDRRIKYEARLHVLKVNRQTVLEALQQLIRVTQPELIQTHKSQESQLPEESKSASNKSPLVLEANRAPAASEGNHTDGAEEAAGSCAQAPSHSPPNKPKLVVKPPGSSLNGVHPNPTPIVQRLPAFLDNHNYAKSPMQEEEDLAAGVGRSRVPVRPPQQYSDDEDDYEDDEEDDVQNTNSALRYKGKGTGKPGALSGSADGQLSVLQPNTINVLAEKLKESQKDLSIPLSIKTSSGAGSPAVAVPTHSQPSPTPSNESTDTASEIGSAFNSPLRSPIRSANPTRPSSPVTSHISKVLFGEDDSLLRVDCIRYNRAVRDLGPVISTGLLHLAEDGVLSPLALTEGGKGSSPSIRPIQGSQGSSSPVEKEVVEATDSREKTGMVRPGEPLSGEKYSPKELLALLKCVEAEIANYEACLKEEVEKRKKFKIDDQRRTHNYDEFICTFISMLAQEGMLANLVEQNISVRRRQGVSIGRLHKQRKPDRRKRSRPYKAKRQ
# AP complement = alternative pathway complement inhibition, orthogonal assay; inhibition, % at 5 µM; Human serum alternative complement pathway, LPS-coated ELISA, C3 deposition; tested in compound mixtures; actives 0.08% (n = 62,000); AID 1235;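 active = inhibition above 30% in each of the two pooled mixtures holding the compound, so the lower value exceeds 30%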;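 also: 0% = serum in Mg-EGTA without compound and 100% = EDTA serum blank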
#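 Assay system: human serum alternative complement pathway, C3 deposition on LPS-coated wells; Dosing: 5 µM per compound in ten-compound mixtures; Detection: Anti-C3 ELISA, OD 450 nm; Buffer or medium: Mg2+-EGTA GVB++ buffer containing human serum at 1:15 dilution; Timing: 1 h at 37 °C; Replication: two different pools per compound.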
# E coli WT exp = growth inhibitors of E. coli BW25113 wild type. OD600 absorbance. growth inhibition, % at 100 µM. actives 0.15% (n = 98,000);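 active = growth inhibition above about 50% at one test dose, limit read from the data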;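 also: growth measured after 20 h incubation at 37 °C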
# E coli RNAP = blocks E. coli RNA polymerase transcription. AID 559. actives 0.2% (n = 62,000). inhibition, %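 (tested at 10 µM)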. fluorescence transcription assay; in the data active = inhibition above about 20%;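 also: 0% = enzyme without compound and 100% = no enzyme blank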
# MMP13 inh = blocks human MMP13 activity; MMP-13 fTHP FRET cleavage, Mca fluorescence; inhibition, % at 4 µM; actives 0.07% (n = 65,000);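 active = inhibition above the mean of compound-free control plate wells plus 3 SD, cut at about 14% in these data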;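 also: 0% = DMSO wells and 100% = wells with reference MMP-13 inhibitor after basal subtraction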
# Starred values were filed as active, the others as inactive; i = inactive; nt = not tested or not shown. Only a selection was taken, and hits are over-represented in it overall.
SMILES,tolC growth inh,BAP1 inh,AP complement,E coli WT exp,E coli RNAP,MMP13 inh
CCCc1ccc(Oc2cn[nH]c2-c2ccc(O)cc2O)cc1,100*,i,24,8,7,2
C=CCn1c(=N)n(CC(O)c2ccc(C)cc2)c2ccccc21 (centres undefined),nt,i,nt,nt,nt,nt
COc1ccc(N2C(=O)c3ccc(Oc4cccc([N+](=O)[O-])c4)cc3C2=O)cc1,nt,i,nt,nt,nt,nt
O=C(Nc1cccc(Cl)c1)N(CCN1CCOCC1)Cc1cccc(Cl)c1,100*,i,8,16,3,3
CCOc1ccc(OCCSc2nnnn2C2CCCCC2)cc1,65*,i,5,-2,9,-4
CC(Oc1ccccc1Br)C(=O)N1CCc2ccccc21 (centres undefined),69*,i,23,6,6,0
Cc1nccn1CCC(N)=O,nt,i,nt,nt,nt,nt
COC(=O)CSc1nc(N2CCCCC2)c2c(c1C#N)CCCC2,64*,i,21,-8,2,0
O=C1CCCC2=C1C(c1cccs1)n1nc(SCc3ccccc3F)nc1N2 (centres undefined),28,i,-6,-10,-1,-20
O=C(COC(=O)c1cc2ccccc2o1)c1ccccc1,14,i,21,-8,nt,3
Cc1cc(=O)oc2c1ccc1oc(/C(=N/O)c3ccccc3)c(C)c12,63*,i,6,23,8,-1
COC(=O)c1c(NC(=O)c2ccc(C)o2)sc2c1CCCCC2,63*,nt,-5,8,-3,-23
Cc1[nH]nc(-c2ccc(O)cc2O)c1Oc1ccccc1,4,i,nt,15,9,2
Clc1ccc(CN2C3=NCCN3c3ccccc32)cc1Cl,31,i,3,37,10,2
CCOC(=O)Cc1csc(SCn2nnc3ccccc3c2=O)n1,-23,nt,9,4,6,-4
O=c1[nH]c2ccc(S(=O)(=O)N3CCN(c4ccccc4F)CC3)cc2s1,100*,nt,15,-5,0,2
CCSc1ccc(NC(=O)CC2c3ccccc3Oc3ccccc32)cc1,nt,i,nt,nt,nt,nt
O=C(Oc1c(CN2CCOCC2)cc(Cl)c2cccnc12)c1ccc(F)cc1,26,i,10,18,nt,0
COc1ccc(NC(=O)N(C2CCCCC2)C(C)c2cccnc2)c(OC)c1 (centres undefined),8,i,7,-3,2,-3
CCOC(=O)c1cccc2c1-c1ccccc1/C2=N/O,100*,i,1,3,0,5
CCCOC(=O)c1ccc(Oc2c(-c3ccc(OC)cc3O)n[nH]c2C)cc1,55,i,-6,2,4,10
COc1cccc(-c2nnc(NC(=O)c3ccc(S(=O)(=O)N4CCOCC4)cc3)o2)c1,94*,i,2,-4,-5,1
Sc1oc(-c2ccccc2)cc1C=Nc1ccc(Cl)cc1,nt,i,nt,nt,nt,nt
O=C1C(=O)N(Cc2cccnc2)C(c2ccc(Br)cc2)/C1=C(\O)c1ccccc1 (centres undefined),nt,i,nt,nt,nt,nt
Cc1cccc(N2CCN(C(=O)c3cn(C)c(=O)c4c3c3ccccc3n4C)CC2)c1C,83*,i,16,-1,5,-33
SMILES,tolC growth inh,BAP1 inh,AP complement,E coli WT exp,E coli RNAP,MMP13 inh
CCN(CC)c1ccc(-c2nn3c(-c4n[nH]c5c4CCC5)nnc3s2)cc1,74*,nt,14,-2,2,-84
Cc1c(C#N)c2ccccc2n1CCOc1ccccc1F,20,i,3,-8,1,4
CC1=C(C(=O)OC2CCCC2)C(c2ccc(C)o2)C2=C(CC(c3cccs3)CC2=O)N1 (centres undefined),65*,i,-2,-5,8,8
CCOC(=O)N1CCN(C(=O)c2cn(CC)c3cc(N4CCN(C)CC4)c(F)cc3c2=O)CC1,16,i,8,100*,4,-66
CC1=C(C(=O)OCCC(C)C)C(c2cc3c(cc2Br)OCO3)NC(=O)N1 (centres undefined),nt,i,nt,nt,nt,nt
COc1ccc(-c2noc(CCCc3ccccc3)n2)cc1OC,62*,i,2,-3,7,2
COC(=O)c1sccc1NC(=O)c1cc2c(s1)CCCC2,61*,nt,-15,-4,4,-3
CCOC(=O)c1cnn2c(C(F)(F)F)c3c(nc12)-c1ccccc1CC3,nt,i,nt,nt,nt,nt
